Assay [1] relates to Clostridioides difficile. In words: Antibacterial activity against rifampicin-resistant Clostridioides difficile CB1934 harboring rpoBQ489K mutant at 1:1 compound to rifampicin molar ratio measured after 3 days in presence of rifampicin. Format: functional. Conditions: CB1934, 72 h, time 3 day.
Assay [2] has as its system Clostridioides difficile. Put plainly: Antibacterial activity against fluoroquinolone-resistant Clostridioides difficile CB1939 at 1:1 compound to rifampicin molar ratio measured after 3 days in presence of rifampicin. Format: functional. The following applies: CB1939, 72 h, time 3 day.
In assay [3] the test system is Gardnerella vaginalis. Put plainly: Antibacterial activity against Gardnerella vaginalis ATCC 49145. Type of assay: functional.
Assay [4] deals with Helicobacter pylori. In words: Antibacterial activity against Helicobacter pylori ATCC 700392 at 1:1 compound to rifampicin molar ratio measured after 5 days in presence of rifampicin by agar dilution method. Type of assay: functional. Conditions: ATCC 700392, 120 h, time 5 day. An outline of the steps:
(§1)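 Agar dilution per CLSI: two-fold serial dilutions from 100× stocks in Mueller–Hinton agar with aged (≥2 weeks) sheep blood (5% v/v). Strains were wild-type ATCC 700392 (CB1531) and derived mutants carrying defined resistance determinants. MIC was read after 5 days at 35 °C under microaerobic conditions from a campylobacter gas-generating system. Routine culture was on TSA with 5% sheep blood.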
A general note: In agar dilution, organisms are placed on agar that contains the substance at set levels.

Assay [5] concerns Helicobacter pylori. Put plainly: Antibacterial activity against rifampicin-resistant Helicobacter pylori CB1903 harboring rpoBD530V mutant at 1:1 compound to rifabutin molar ratio measured after 5 days in presence of rifabutin by agar dilution method. Format: functional. The following applies: CB1903, 120 h, time 5 day. An outline of the steps: as §1
Another assay concerns Staphylococcus aureus. In words: Antibacterial activity against Staphylococcus aureus ATCC 29213. Type of assay: functional.
The subject of assay [6] is Clostridioides difficile. In words: Antibacterial activity against Clostridioides difficile clinical isolate China. Type of assay: functional.
Assay [7] concerns Helicobacter pylori. Put plainly: Antibacterial activity against metronidazole/rifampicin-resistant Helicobacter pylori CB1893 harboring rpoBL525I/D530N/rdxAR16S mutant measured after 5 days by agar dilution method. Type of assay: functional. Conditions: CB1893, 120 h, time 5 day. The method, boiled down: (§2)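 Agar dilution per CLSI. Wild-type ATCC 700392 (CB1531) and its derivatives carry defined resistance determinants. Drugs, alone or in 1:1 molar mixtures, were diluted 2-fold from 100× stocks into Mueller–Hinton agar with aged (≥2 weeks) sheep blood (5% v/v). MIC read after 5 days at 35 °C under microaerobic conditions from a campylobacter gas-generating system.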

A further assay deals with Fusobacterium nucleatum. In words: Antibacterial activity against Fusobacterium nucleatum ATCC 10953. Format: functional.
The subject of assay [8] is Porphyromonas asaccharolytica. Put plainly: Antibacterial activity against metronidazole-resistant Prevotella asaccharolytica MMX 3552. Format: functional.
Assay [9] concerns Gardnerella vaginalis. In words: Antibacterial activity against Gardnerella vaginalis clinical isolate China. Format: functional.
Assay [10] relates to Helicobacter pylori. Put plainly: Antibacterial activity against Helicobacter pylori clinical isolate China. Type of assay: functional.
Assay [11] concerns Clostridioides difficile. In words: Antibacterial activity against rifampicin/fluoroquinolone-resistant Clostridioides difficile CB1942 harboring rpoBQ489K/gyrAD71Y/T82A mutant at 1:1 compound to rifampicin molar ratio measured after 3 days in presence of rifampicin. Format: functional. The following applies: CB1942, 72 h, time 3 day.
Assay [12] deals with Helicobacter pylori. Put plainly: Antibacterial activity against rifampicin-resistant Helicobacter pylori CB1902 harboring rpoBV149F mutant at 1:1 compound to rifampicin molar ratio measured after 5 days in presence of rifampicin by agar dilution method. The following applies: CB1902, 120 h, time 5 day. Format: functional. The method, boiled down:
as §2

For assay [13], the system named is Helicobacter pylori. In words: Antibacterial activity against metronidazole-resistant Helicobacter pylori CB1573 harboring rdxAR16S mutant at 1:1 compound to rifabutin molar ratio measured after 5 days in presence of rifabutin by agar dilution method. Format: functional. The following applies: CB1573, 120 h, time 5 day. An outline of the steps: as §2
Assay [14] has as its system Gardnerella vaginalis. In words: Antibacterial activity against Gardnerella vaginalis ATCC 14018. Format: functional.
The test system of another assay is Bacteroides uniformis. Put plainly: Antibacterial activity against Bacteroides uniformis MMX 1277. Format: functional.
In assay [15] the test system is Helicobacter pylori. Put plainly: Antibacterial activity against rifampicin-resistant Helicobacter pylori CB1614 harboring rpoBL525I/D530N at 1:1 compound to rifampicin molar ratio measured after 5 days in presence of rifampicin by agar dilution method. Type of assay: functional. The following applies: CB1614, 120 h, time 5 day. The method, boiled down: as §2
The test system of assay [16] is Clostridioides difficile. In words: Antibacterial activity against rifampicin/fluoroquinolone-resistant Clostridioides difficile CB1940 harboring rpoBQ489K/gyrAA118S mutant at 1:1 compound to rifampicin molar ratio measured after 3 days in presence of rifampicin. Type of assay: functional. The following applies: CB1940, 72 h, time 3 day.
The subject of a further assay is Bacteroides fragilis. Put plainly: Antibacterial activity against metronidazole-resistant Bacteroides fragilis MMX 3387. Format: functional.
Assay [17] deals with Helicobacter pylori. In words: Antibacterial activity against metronidazole/rifampicin-resistant Helicobacter pylori CB1771 harboring rpoBL525I/D530N/rdxAE75stop mutant at 1:1 compound to rifampicin molar ratio measured after 5 days in presence of rifampicin by agar dilution method. Type of assay: functional. The following applies: CB1771, 120 h, time 5 day. An outline of the steps:
(§3)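 Agar dilution MIC per CLSI. Resistant derivatives of wild-type ATCC 700392 carrying defined rpoB/rdxA mutations. Test agent combined 1:1 molar with the partner drug. Agents prepared from 100× stocks and serially 2-fold diluted into Mueller–Hinton agar containing 5% v/v aged (≥2 weeks) sheep blood. Plates incubated 5 days at 35 °C under a microaerobic atmosphere from a gas-generating system.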

Assay [18] concerns Clostridioides difficile. Put plainly: Antibacterial activity against Clostridioides difficile clinical isolate USA. Type of assay: functional.
A further assay has as its system Actinomyces naeslundii. In words: Antibacterial activity against Actinomyces naeslundii ATCC 1210. Type of assay: functional.
Assay [19] has as its system Clostridioides difficile. In words: Antibacterial activity against fluoroquinolone-resistant Clostridioides difficile CB1941 harboring gyrAD71Y/T82A mutant at 1:1 compound to rifampicin molar ratio measured after 3 days in presence of rifampicin. Format: functional. The following applies: CB1941, 72 h, time 3 day.
Another assay deals with Clostridium sporogenes. Put plainly: Antibacterial activity against Clostridium sporogenes ATCC 19404. Type of assay: functional.
The test system of assay [20] is Helicobacter pylori. In words: Antibacterial activity against Helicobacter pylori ATCC 700392 at 1:1 compound to rifabutin molar ratio measured after 5 days in presence of rifabutin by agar dilution method. Type of assay: functional. The following applies: ATCC 700392, 120 h, time 5 day. An outline of the steps: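 Agar dilution per CLSI. Wild-type H. pylori ATCC 700392 (CB1531). Drugs prepared from 100× stocks as 2-fold dilutions in Mueller–Hinton agar with aged (≥2 weeks) sheep blood (5% v/v). Combinations were at 1:1 molar ratio. MIC read after 5 days at 35 °C under microaerobic atmosphere from a campylobacter gas-generating system.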

In assay [21] the test system is Helicobacter pylori. Put plainly: Antibacterial activity against Helicobacter pylori clinical isolate USA. Format: functional.
The subject of the next assay is Phocaeicola vulgatus. In words: Antibacterial activity against metronidazole-resistant Bacteroides vulgatus 3490. Format: functional.
The subject of assay [22] is Clostridioides difficile. In words: Antibacterial activity against rifampicin-resistant Clostridioides difficile harboring rpoBQ489K mutant. Type of assay: functional.
A further assay deals with Campylobacter gracilis. Put plainly: Antibacterial activity against Bacteroides gracilis ATCC 33236 MMX 1270. Type of assay: functional.
Assay [23] relates to Helicobacter pylori. Put plainly: Antibacterial activity against rifampicin resistant Helicobacter pylori harboring rpoBL525I/D530N mutant. Format: functional.
Another assay deals with Veillonella parvula. Put plainly: Antibacterial activity against Veillonella parvula ATCC 17745 MMX 1272. Format: functional.
The test system of assay [24] is Helicobacter pylori. Put plainly: Antibacterial activity against metronidazole/rifampicin-resistant Helicobacter pylori CB1771 harboring rpoBL525I/D530N/rdxAE75stop mutant measured after 5 days by agar dilution method. Type of assay: functional. The following applies: CB1771, 120 h, time 5 day. An outline of the steps:
as §2

The test system of assay [25] is Gardnerella vaginalis. In words: Antibacterial activity against Gardnerella vaginalis clinical isolate USA. Type of assay: functional.
The subject of the next assay is Fannyhessea vaginae. In words: Antibacterial activity against Atopobium vaginae BAA-55. Format: functional.
Assay [26] concerns Clostridioides difficile. In words: Antibacterial activity against Clostridioides difficile CB1921 ATCC BAA1382 at 1:1 compound to rifampicin molar ratio measured after 3 days in presence of rifampicin. Format: functional. The following applies: CB1921 ATCC BAA1382, 72 h, time 3 day.
For the next assay, the system named is Peptostreptococcus sp. In words: Antibacterial activity against Peptostreptococcus magnus ATCC 14956. Format: functional.
Assay [27] has as its system Syrian golden hamster. Put plainly: Antibacterial activity against Clostridioides difficile UNT-103-1 infected in Syrian hamster assessed as mortality at 100 mg/kg, po administered once a daily for 5 days after 18 hrs post 10 mg/kg clindamycin treatment and measured upto 21 days. Type of assay: functional, Mesocricetus auratus. The following applies: time <= 21 day. An outline of the steps:
(§4)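 Male Golden Syrian hamsters (80-90 g), housed singly, were gavaged with C. difficile UNT103-1 grown in sporulation medium broth and diluted to OD600 1 in prereduced broth. […] From 18 h later, drug or vehicle was given by oral gavage once daily for 5 days. Survival was recorded through day 21.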

Assay [28] has as its system Helicobacter pylori. Put plainly: Antibacterial activity against metronidazole/rifampicin-resistant Helicobacter pylori CB1893 harboring rpoBL525I/D530N/rdxAR16S mutant at 1:1 compound to rifampicin molar ratio measured after 5 days in presence of rifampicin by agar dilution method. Format: functional. Conditions: CB1893, 120 h, time 5 day. The method, boiled down:
as §3

For assay [29], the system named is Helicobacter pylori. In words: Antibacterial activity against metronidazole-resistant Helicobacter pylori CB1573 harboring rdxAR16S mutant measured after 5 days by agar dilution method. The following applies: CB1573, 120 h, time 5 day. Format: functional. The method, boiled down: as §2
Assay [30] has as its system Syrian golden hamster. In words: Antibacterial activity against Clostridioides difficile UNT-103-1 infected in Syrian hamster assessed as mortality at 20 mg/kg, po administered once a daily for 5 days after 18 hrs post 10 mg/kg clindamycin treatment and measured upto 21 days. Type of assay: functional, Mesocricetus auratus. The following applies: time <= 21 day. An outline of the steps:
as §4

In brackets after ≈: the same amount, converted by molar mass.

Usually MIC stands for the least concentration at which growth counts as inhibited. In general, MIC90 refers to an inhibitory concentration at the 90% level, which refers to growth in some studies and to a panel of isolates in others. A higher MIC90 goes with lower susceptibility.

In the case of `Cc1ncc([N+](=O)[O-])n1CCO` [METRONIDAZOLE], the MIC with Clostridioides difficile [1] is 2 µg/mL; in the assay on Clostridioides difficile [2], at most 0.03 µg/mL; with Gardnerella vaginalis [3], 4 µg/mL (≈ 23.4 µM); in the assay on Helicobacter pylori [4], 0.5 µg/mL; in the assay on Helicobacter pylori [5], 1 µg/mL; against Staphylococcus aureus, over 32 µg/mL. Further, the minimal inhibitory concentration (MIC) is at most 0.06 µg/mL against Clostridioides difficile [6]; 32 µg/mL (≈ 187 µM) with Helicobacter pylori [7]; 0.06 µg/mL (≈ 0.351 µM) in the assay with Fusobacterium nucleatum; 1 µg/mL (≈ 5.84 µM) in assay [8]; at least 16 µg/mL against Gardnerella vaginalis [9]; at least 0.25 µg/mL against Helicobacter pylori [10]. In addition, the MIC was 2 µg/mL in the assay on Clostridioides difficile [11]; 8 µg/mL in the assay on Helicobacter pylori [12]; at most 0.002 µg/mL in the assay on Helicobacter pylori [13]; 4 µg/mL (≈ 23.4 µM) with Gardnerella vaginalis [14]; over 256 µg/mL against Bacteroides uniformis; 8 µg/mL in the assay on Helicobacter pylori [15]. The MIC is 2 µg/mL with Clostridioides difficile [16]; over 256 µg/mL in the assay with Bacteroides fragilis; over 32 µg/mL with Helicobacter pylori [17]; 0.12 µg/mL (≈ 0.701 µM) in the assay with Clostridioides difficile [18]; 256 µg/mL (≈ 1500 µM) against Actinomyces naeslundii; at most 0.03 µg/mL in the assay on Clostridioides difficile [19]. The MIC against Clostridium sporogenes is 0.06 µg/mL (≈ 0.351 µM); with Helicobacter pylori [20], at most 0.002 µg/mL; against Phocaeicola vulgatus, 128 µg/mL (≈ 748 µM); against Clostridioides difficile [22], over 8 µg/mL; with Campylobacter gracilis it was over 256 µg/mL; against Helicobacter pylori [23], over 32 µg/mL. Further, the MIC was 2 µg/mL (≈ 11.7 µM) with Veillonella parvula; 32 µg/mL (≈ 187 µM) against Helicobacter pylori [24]; at least 2 µg/mL with Gardnerella vaginalis [25]; 128 µg/mL (≈ 748 µM) in the assay with Fannyhessea vaginae; at most 0.03 µg/mL with Clostridioides difficile [26]; 1 µg/mL (≈ 5.84 µM) in the assay with Peptostreptococcus sp.. Also, the MIC was over 32 µg/mL in the assay on Helicobacter pylori [28] and 32 µg/mL (≈ 187 µM) with Helicobacter pylori [29]. Further, the MIC90 against Clostridioides difficile [6] was 0.125 µg/mL (≈ 0.73 µM); in the assay on Gardnerella vaginalis [9], at least 32 µg/mL; against Helicobacter pylori [10], at least 16 µg/mL; in the assay on Helicobacter pylori [21], 128 µg/mL (≈ 748 µM); against Gardnerella vaginalis [25], 64 µg/mL (≈ 374 µM). Further, in the assay on Syrian golden hamster [27], the Activity is listed as 100%.
For `CN[C@H](CC(C)C)C(=O)N[C@H]1C(=O)N[C@@H](CC(N)=O)C(=O)N[C@H]2C(=O)N[C@H]3C(=O)N[C@H](C(=O)N[C@H](C(=O)O)c4cc(O)cc(O)c4-c4cc3ccc4O)[C@H](O)c3ccc(c(Cl)c3)Oc3cc2cc(c3O[C@@H]2O[C@H](CO)[C@@H](O)[C@H](O)[C@H]2O[C@H]2C[C@](C)(N)[C@H](O)[C@H](C)O2)Oc2ccc(cc2Cl)[C@H]1O` [VANCOMYCIN], the Activity in the assay with Syrian golden hamster [30] is recorded as 80%.
